Experimental data as given in PMC4857835 (Investigative Ophthalmology & Visual Science, 2016).

How the values were obtained:
[1] = molecular target: human PKal (plasma kallikrein) (Homo sapiens, UniProt P03952); assay: PKal protease activity assay, fluorogenic substrate H-D-Pro-Phe-Arg-AFC; type: biochemical
Procedure, shortened: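 Purified human plasma kallikrein with fluorogenic H-D-Pro-Phe-Arg-AFC at its Km concentration, plus test compound. Fluorescence is followed over 5 min and the linear rate per min is taken. IC50 is the concentration giving 50% inhibition of uninhibited activity (100%). Fold selectivity is each related protease's IC50 relative to the human PKal IC50.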

[2] = molecular target: mouse PKal (plasma kallikrein) (Mus musculus, UniProt P26262); assay: PKal protease activity assay, fluorogenic substrate H-D-Pro-Phe-Arg-AFC; type: biochemical
Procedure, shortened: (§1)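 Purified mouse or rat plasma kallikrein with fluorogenic H-D-Pro-Phe-Arg-AFC at substrate Km, with test compound present. Liberated fluorescence is monitored over 5 min and the linear rate per min is calculated. IC50 is the inhibitor concentration giving 50% inhibition of uninhibited enzyme activity (100%).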

[3] = molecular target: rat PKal (plasma kallikrein) (Rattus norvegicus, UniProt P14272); assay: as above; type: biochemical
Procedure, shortened: as §1

thrombin = thrombin (Homo sapiens, UniProt P00734); assay: Trypsin-like protease enzyme activity assay; type: biochemical
Procedure, shortened: (§2)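 Each human protease (plasmin, thrombin, trypsin, KLK1, factor XIa) is run with a suitable fluorogenic substrate. Km comes from a standard Michaelis-Menten transformation, and assays run at substrate Km. Fluorescence is read over 5 min and the linear rate per min is expressed as % activity. IC50 is 50% inhibition of uninhibited activity, and fold selectivity is relative to the human PKal IC50.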

plasmin = plasmin (Homo sapiens, UniProt P00747); assay: Trypsin-like protease enzyme activity assay; type: biochemical
Procedure, shortened: as §2

KLK1 tissue kallikrein = KLK1 tissue kallikrein (Homo sapiens, UniProt P06870); assay: Trypsin-like protease enzyme activity assay; type: biochemical
Procedure, shortened: as §2

trypsin = assay: Trypsin-like protease enzyme activity assay; type: biochemical, human
Procedure, shortened: as §2

factor XIa = factor XIa (Homo sapiens, UniProt P03951); assay: Trypsin-like protease enzyme activity assay; type: biochemical
Procedure, shortened: as §2

[4] = In vivo pharmacokinetics following subcutaneous dosing; design: species or system male SD rats; settings: male, SD, rat, plasma, sc, 10 mg/kg
[5] = system: VEGF-induced retinal thickening; assay: VEGF-induced retinal thickening in mice; type: in vivo, WT mice (C57Bl/6); settings: 1.60 mg/kg/d s.c. osmotic pump, VEGF 100 ng/eye
[6] = system: VEGF-induced retinal thickening; assay: VEGF-induced retinal thickening in rats; type: in vivo, Sprague-Dawley rats; settings: 0.58 mg/kg/d s.c. osmotic pump, VEGF 10 ng/eye, 48 hours, P < 0.001
Procedure, shortened: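 Male Sprague-Dawley rats (10 weeks) got test compound 0.58 mg/kg/d or vehicle (10% PEG400 in PBS) by s.c. osmotic pump, started 1 day before 5 µL intravitreal VEGF 10 ng/eye or PBS. SD-OCT (2.5×2.5 mm volume centred on the optic nerve head) gave RPE-to-RNFL thickness 800 µm from centre at baseline, 24 and 48 h. Change from baseline was compared with vehicle-treated rats.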

Chain of human PKal (plasma kallikrein) (P03952 391-638 limits assumed): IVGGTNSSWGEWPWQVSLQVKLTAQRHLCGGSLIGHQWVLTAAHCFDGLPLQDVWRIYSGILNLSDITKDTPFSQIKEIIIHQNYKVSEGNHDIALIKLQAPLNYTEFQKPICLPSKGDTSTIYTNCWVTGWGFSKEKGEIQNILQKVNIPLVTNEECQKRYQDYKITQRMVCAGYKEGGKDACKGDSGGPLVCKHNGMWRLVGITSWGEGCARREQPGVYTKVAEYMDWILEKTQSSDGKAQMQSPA
Chain of human PKal (plasma kallikrein) (P03952 20-390 partner limits assumed): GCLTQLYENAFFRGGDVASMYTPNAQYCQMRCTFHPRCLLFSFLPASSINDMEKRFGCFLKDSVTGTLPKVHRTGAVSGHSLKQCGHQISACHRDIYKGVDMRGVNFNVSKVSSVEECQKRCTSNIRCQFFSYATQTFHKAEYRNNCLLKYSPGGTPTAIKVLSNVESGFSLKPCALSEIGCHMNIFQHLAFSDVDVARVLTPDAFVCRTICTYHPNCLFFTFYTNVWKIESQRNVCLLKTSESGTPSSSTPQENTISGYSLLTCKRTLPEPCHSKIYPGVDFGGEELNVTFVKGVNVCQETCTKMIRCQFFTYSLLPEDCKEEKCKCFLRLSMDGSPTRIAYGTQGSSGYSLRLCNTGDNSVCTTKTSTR
Chain of KLK1 tissue kallikrein (P06870 25-262): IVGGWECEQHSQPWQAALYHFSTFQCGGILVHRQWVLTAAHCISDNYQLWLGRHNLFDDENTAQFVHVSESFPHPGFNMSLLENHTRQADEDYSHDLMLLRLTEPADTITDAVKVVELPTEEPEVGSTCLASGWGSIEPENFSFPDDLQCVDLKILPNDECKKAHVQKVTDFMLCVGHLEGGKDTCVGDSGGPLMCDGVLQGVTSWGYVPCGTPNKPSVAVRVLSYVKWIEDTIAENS
Chain of plasmin (P00747 581-810 limits assumed): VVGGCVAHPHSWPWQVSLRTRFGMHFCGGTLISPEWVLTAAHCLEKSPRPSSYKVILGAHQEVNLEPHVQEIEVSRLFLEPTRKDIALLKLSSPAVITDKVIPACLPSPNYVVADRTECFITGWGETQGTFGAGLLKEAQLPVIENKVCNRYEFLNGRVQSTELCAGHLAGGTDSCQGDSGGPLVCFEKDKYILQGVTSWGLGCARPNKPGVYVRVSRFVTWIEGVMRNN
Chain of plasmin (P00747 97-580 partner limits assumed): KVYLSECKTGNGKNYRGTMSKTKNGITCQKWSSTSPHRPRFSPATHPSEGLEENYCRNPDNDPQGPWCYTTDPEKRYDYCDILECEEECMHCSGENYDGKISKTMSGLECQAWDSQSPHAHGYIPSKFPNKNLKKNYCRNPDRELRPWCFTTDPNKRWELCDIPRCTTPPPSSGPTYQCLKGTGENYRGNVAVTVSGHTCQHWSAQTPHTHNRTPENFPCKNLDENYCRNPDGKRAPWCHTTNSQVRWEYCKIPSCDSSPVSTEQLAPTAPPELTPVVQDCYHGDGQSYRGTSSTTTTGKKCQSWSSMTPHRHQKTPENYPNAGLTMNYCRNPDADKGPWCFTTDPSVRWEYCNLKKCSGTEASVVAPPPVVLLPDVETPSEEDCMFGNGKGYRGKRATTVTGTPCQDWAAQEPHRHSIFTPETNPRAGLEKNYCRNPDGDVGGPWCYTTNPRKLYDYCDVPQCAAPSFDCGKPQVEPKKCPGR
Chain of factor XIa (P03951 388-625 limits assumed): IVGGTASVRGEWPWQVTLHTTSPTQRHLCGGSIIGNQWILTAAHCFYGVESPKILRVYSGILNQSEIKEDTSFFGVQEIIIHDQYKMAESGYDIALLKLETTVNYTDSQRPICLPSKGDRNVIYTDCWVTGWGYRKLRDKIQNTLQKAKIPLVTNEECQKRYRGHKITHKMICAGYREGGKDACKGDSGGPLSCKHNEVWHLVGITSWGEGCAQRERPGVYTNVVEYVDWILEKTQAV
Chain of factor XIa (P03951 19-387 partner limits assumed): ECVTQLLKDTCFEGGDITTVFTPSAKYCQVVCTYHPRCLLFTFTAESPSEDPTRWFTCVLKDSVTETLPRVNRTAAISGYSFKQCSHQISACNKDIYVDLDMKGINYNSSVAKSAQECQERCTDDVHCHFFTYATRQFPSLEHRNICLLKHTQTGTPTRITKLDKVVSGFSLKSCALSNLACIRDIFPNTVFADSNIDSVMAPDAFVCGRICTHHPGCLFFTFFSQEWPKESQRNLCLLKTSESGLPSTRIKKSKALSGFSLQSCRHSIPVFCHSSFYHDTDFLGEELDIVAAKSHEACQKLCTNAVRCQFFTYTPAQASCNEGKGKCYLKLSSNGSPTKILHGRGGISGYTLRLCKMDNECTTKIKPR
Chain of mouse PKal (plasma kallikrein) (P26262 391-638 limits assumed): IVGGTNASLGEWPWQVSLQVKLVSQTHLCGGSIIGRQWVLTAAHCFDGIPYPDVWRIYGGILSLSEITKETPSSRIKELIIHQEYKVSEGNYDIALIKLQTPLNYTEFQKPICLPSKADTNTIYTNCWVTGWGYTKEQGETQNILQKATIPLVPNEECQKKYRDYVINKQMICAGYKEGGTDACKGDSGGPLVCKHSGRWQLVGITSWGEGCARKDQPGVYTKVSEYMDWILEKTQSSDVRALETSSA
Chain of mouse PKal (plasma kallikrein) (P26262 20-390 partner limits assumed): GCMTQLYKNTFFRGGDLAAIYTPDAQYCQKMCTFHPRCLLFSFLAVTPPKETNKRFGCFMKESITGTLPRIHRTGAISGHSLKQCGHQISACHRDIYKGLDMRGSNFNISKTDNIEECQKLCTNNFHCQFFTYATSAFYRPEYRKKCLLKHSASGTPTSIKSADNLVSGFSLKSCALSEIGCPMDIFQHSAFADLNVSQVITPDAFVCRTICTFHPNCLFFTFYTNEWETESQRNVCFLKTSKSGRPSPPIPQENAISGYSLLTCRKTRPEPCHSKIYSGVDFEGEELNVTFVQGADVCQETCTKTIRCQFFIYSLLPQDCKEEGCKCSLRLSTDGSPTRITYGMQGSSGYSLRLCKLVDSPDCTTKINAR
Chain of rat PKal (plasma kallikrein) (P14272 391-638 limits assumed): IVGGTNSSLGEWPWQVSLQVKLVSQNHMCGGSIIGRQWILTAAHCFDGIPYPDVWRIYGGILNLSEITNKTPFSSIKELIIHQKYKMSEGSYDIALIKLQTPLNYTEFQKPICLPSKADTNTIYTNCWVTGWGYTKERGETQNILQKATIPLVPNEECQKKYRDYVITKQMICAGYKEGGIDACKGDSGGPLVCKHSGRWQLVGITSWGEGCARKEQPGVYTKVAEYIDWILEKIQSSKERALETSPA
Chain of rat PKal (plasma kallikrein) (P14272 20-390 partner limits assumed): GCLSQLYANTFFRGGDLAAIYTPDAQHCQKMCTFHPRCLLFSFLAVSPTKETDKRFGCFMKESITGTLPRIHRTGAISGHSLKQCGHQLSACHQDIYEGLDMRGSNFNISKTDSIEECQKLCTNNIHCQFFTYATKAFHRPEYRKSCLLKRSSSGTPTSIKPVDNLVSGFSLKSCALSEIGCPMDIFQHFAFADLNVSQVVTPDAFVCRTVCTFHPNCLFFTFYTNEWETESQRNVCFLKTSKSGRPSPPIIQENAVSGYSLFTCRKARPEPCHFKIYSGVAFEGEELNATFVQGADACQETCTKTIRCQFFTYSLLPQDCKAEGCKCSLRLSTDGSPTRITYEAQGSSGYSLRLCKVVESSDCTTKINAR

IC50 [1]: 0.00398 ± 0.00361 µM | Fold selectivity to human PKal ([1]; PKal itself (reference)): 1 | selectivity to PKal over closely related trypsin-like serine proteases ([1]; vs KLK1, factor XIIa, factor XIa, thrombin, plasmin, trypsin): > 1000 fold | IC50 [2]: 0.00118 ± 0.00025 µM | IC50 [3]: 0.00654 ± 0.00076 µM | IC50 (thrombin): 9.1 µM | Fold selectivity to human PKal (thrombin; thrombin IC50 vs human PKal IC50): 2291 | IC50 (plasmin): 23.1 µM | Fold selectivity to human PKal (plasmin; plasmin IC50 vs human PKal IC50): 5821 | IC50 (KLK1 tissue kallikrein): 33.5 µM | Fold selectivity to human PKal (KLK1 tissue kallikrein; KLK1 IC50 vs human PKal IC50): 8414 | IC50 (trypsin; read-out: Mean IC50 Trypsin, substrate at Km): 38.9 µM | Fold selectivity to human PKal (trypsin; trypsin IC50 vs human PKal IC50): 9772 | IC50 (factor XIa): > 10 µM | Fold selectivity to human PKal (factor XIa; factor XIa IC50 vs human PKal IC50): >2513 | Cmax [4]: 974 ng/mL | Tmax [4]: 1.5 h | half-life [4]: 3.55 h
SMILES: CCOc1ccc(C[C@@H](N)C(=O)N[C@@H](Cc2ccccc2)C(=O)NC2CCN(C(=N)N)CC2)cc1.O=C(O)C(F)(F)F.O=C(O)C(F)(F)F [VA999272, (R)-2-amino-N-[(S)-1-(1-carbamimidoyl-piperidin-4-ylcarbamoyl)-2-phenyl-ethyl]-3-(4-ethoxy-phenyl)-propionamide ditrifluoroacetate]
reduction of VEGF effect on retinal thickness vs vehicle-treated ([5]; 24 hours, P = 0.039): 36% | reduction of VEGF effect on retinal thickness vs vehicle-treated ([5]; 48 hours, P < 0.001): 57% | reduction of VEGF-induced retinal thickening vs vehicle-treated [6]: 53%
